# Results pooled from the literature.
# Compare with care: the assays were run in different laboratories.
# Target: Mitogen-activated protein kinase kinase kinase kinase 4 (MAP4K4, Homo sapiens, UniProt O95819)
Compound,read-out,method,tested at,remaining binding [%]
CN(C)c1ncnc(-c2ccc3nc(Nc4cc(CN5CCN(C(=O)CC(F)(F)F)CC5)ccn4)[nH]c3c2)c1Cl,cell-free assay,competition with immobilised ligand,1 µM,100
C=CC(=O)N1CCC(C(=O)NCC(=O)N2CCN(c3nc(-c4cnc(N)nc4C(F)F)nc(N4CCOCC4)n3)CC2)CC1,binding,competition with immobilised ligand,1 µM,80
CC1CCCN1c1nccc(-c2cnn3ncccc23)n1 (stereo not drawn),binding,,1 µM,100
O=C(c1ccc(Nc2ncc(Cl)c(-c3ccc(Cl)s3)n2)cc1)N1CCC(N2CCCC2)CC1,binding,competition with immobilised ligand,1 µM,26
N[C@H]1CCN(c2nccc(-c3cnn4ncccc34)n2)C1,binding,,1 µM,100
O=C1CCc2cc(Nc3cc(OC4CCOCC4)c([N+](=O)[O-])cc3Cl)ccc2N1,cell-free assay,competition with immobilised ligand,1 µM,100
CN(c1nccc(-c2cnn3ncccc23)n1)C1CC1,binding,,1 µM,13
Cc1nccc(COC(=O)N2C[C@@H]3[C@@H](CNC(=O)c4ccc5[nH]nnc5c4)[C@@H]3C2)n1,cell-free assay,competition with immobilised ligand,1 µM,99
COc1ccnn2ncc(-c3ccnc(N(C)C)n3)c12,binding,,1 µM,93
Nc1ncc2c(n1)-c1c([nH]c3ccc(C#CC4CC4)cc13)CCCC2,binding,competition with immobilised ligand,1 µM,90
C[C@H](c1cccc(C#N)c1)n1cc(Cl)cc(C(N)=O)c1=N,cell-free assay,competition with immobilised ligand,1 µM,100
c1cncc(-c2cccc(Nc3nccc(NC4CCCCC4)n3)c2)c1,binding,competition with immobilised ligand,10 µM,26
CCc1ccccc1C(=O)Nc1n[nH]c2c(C)c(F)c(C3C(C#N)=C(C)N(C)C(C)=C3C#N)cc12,cell-free assay,competition with immobilised ligand,1 µM,100
CN(C)c1ncc(F)c(-c2cnn3ncccc23)n1,binding,,1 µM,100
C[C@@H](c1ccc(-n2cnc3c(N)ncnc32)cc1)N1CCc2nn(C)c(Cc3ccccc3)c2C1=O,binding,competition with immobilised ligand,0.1 µM,97
O=C(c1ccc(Nc2nccc(-c3cc4ccccc4s3)n2)cc1)N1CCC(N2CCCC2)CC1,binding,competition with immobilised ligand,1 µM,40
O=C(Nc1c[nH]nc1C(=O)NC1CCNCC1)c1cc(F)cc(F)c1,binding,competition with immobilised ligand,1 µM,100
O=C(NCCCC1CCCCC1)c1ccc(CNC(=O)c2cnn(-c3ccccc3)c2C(F)(F)F)cc1,cell-free assay,competition with immobilised ligand,0.1 µM,81
Cc1cnn2ncc(-c3ccnc(N(C)C)n3)c2c1,binding,,1 µM,100
O=C(NCCCN1CCOCC1)c1ccc(Nc2nccc(-c3cc4ccccc4s3)n2)cc1,binding,competition with immobilised ligand,1 µM,100
COc1cnc(Nc2cccc(S(N)(=O)=O)c2)nc1N1CCN(c2ccccc2)CC1,binding,competition with immobilised ligand,1 µM,87
